Compound activity (PubChem)
Shown are actives, neighbours in structure and some others; about 2.1% of the full set was active somewhere.
Runt-CBFb FRET: inhibitors of RUNX1 Runt–CBFb binding, primary screen, biochemical, FRET, Cerulean-Runt, Venus-CBFb, uHTS; Runt-related transcription factor 1 (Homo sapiens) + Core-binding factor subunit beta …; Cerulean-Runt/Venus-CBFb FRET ratio 530/480, 1 h; inhibition, % at 20 µM; 0.46% of 220,000 active;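 active means inhibition over about 50% at 20 µM in the single-dose screen, limit read from the data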
Target sequence (Q01196 whole entry, looked up): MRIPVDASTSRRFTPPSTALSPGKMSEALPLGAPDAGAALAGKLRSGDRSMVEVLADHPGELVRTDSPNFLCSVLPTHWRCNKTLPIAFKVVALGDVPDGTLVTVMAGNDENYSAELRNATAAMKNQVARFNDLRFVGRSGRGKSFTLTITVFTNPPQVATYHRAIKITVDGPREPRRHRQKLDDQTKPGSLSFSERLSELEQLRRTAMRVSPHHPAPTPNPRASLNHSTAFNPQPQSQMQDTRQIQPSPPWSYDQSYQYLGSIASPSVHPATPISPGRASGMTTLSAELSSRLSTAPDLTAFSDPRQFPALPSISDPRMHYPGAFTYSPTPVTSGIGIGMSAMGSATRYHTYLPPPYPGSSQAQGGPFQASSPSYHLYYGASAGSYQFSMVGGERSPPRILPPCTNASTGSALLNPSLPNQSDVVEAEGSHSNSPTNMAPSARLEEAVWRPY
Target sequence (Q13951 whole entry, looked up): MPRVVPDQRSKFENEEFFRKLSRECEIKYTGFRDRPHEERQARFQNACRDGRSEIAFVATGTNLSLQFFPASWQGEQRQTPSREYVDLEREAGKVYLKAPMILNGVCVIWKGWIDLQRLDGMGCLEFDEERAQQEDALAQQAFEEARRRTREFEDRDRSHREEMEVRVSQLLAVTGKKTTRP
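Assay system: Cerulean-Runt domain / Medium: Tris 50 mM pH 7.5, KCl, K2SO4, 0.01% BSA / Timing: protein complex preformed 1 h, compound exposure 1 h, room temperature, dark / Measured by: FRET, excitation 422 nm, emission at 530 and 480 nm / Evaluation: loss of energy transfer signal / Control set: 5 µM unlabeled CBFb as full-inhibition high control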
KLK7 zymogen act: proKLK7 zymogen activators, primary screen, biochemical, fluorescence intensity; Kallikrein-7 (Homo sapiens), P49862; purified proKLK7, EDANS-DABCYL substrate fluorescence; 100% is mature enzyme control, 0% vehicle; 0.9% of 370,000 active; activation, % at 7 µM;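 active means activation above the mean of all tested compounds plus 3 SD, computed per campaign excluding outliers beyond control limits, cut at about 13% in these data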
RanGTP-Impb inh: inhibitors of RanGTP-importin-beta interaction, primary screen, biochemical, FRET, CFP-Ran, YFP-importin-beta, homogeneous; Ran GTPase (GTP-bound) - importin-beta complex; 1.1% of 300,000 active; cell-free CFP-Ran/YFP-importin-beta FRET ratio; inhibition, % (concentration not given with the values);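 active means more than half of the replicate wells show a fall in the fluorescence ratio signal beyond about 16%, limit read from the data, passing the limit was not always enough; inconclusive means exactly half of the replicate wells pass the set limit; inactive means fewer than half of replicates pass the limit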
Runt-SMMHC FRET: inhibitors of RUNX1 Runt–CBFb-SMMHC binding, primary screen, biochemical, FRET, Cerulean-Runt, Venus-CBFb-SMMHC, uHTS; Cerulean-Runt/Venus-CBFb-SMMHC FRET ratio 530/480, 1 h; 0.74% of 220,000 active; Runt-related transcription factor 1 (Homo sapiens) + Core-binding factor subunit beta …; inhibition, % at 20 µM;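 active means mean inhibition across duplicate retests at 20 µM reaching about 50%, limit read from the data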;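 further: inhibitors lower the FRET ratio by blocking Runt binding to CBFb-SMMHC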
MEX-5 binding: MEX-5 zinc finger RNA-binding disruptors – biochemical, C. elegans, fluorescence polarization, MLPCN library, primary screen. Zinc finger protein mex-5 (Caenorhabditis elegans), Q9XUB2. MEX-5/FITC-TCR2 RNA binding; stronger effect = lower value. activity score (negative = inhibition of binding), % at 10 µM. 0.38% of 300,000 active;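 active means inhibition past about -25% in most replicates, and total fluorescence under double the plate's negative control median, limit read from the data; inconclusive means replicates evenly split on the limit, or fluorescence at least double controls; inactive means too little inhibition in most replicates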
YIC counter: YIC intramolecular FRET probe signal interference, dose response, counter-screen for RanGTP-importin-beta inhibitor project, biochemical, fluorescence FRET. shares compounds with RanGTP-Impb inh. Purified YIC probe, intramolecular FRET ratio YFP/CFP. IC50, µM. 40% of 1,000 active;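 active means fitted half-maximal inhibitory concentration no more than tenfold above the top dose tested; inconclusive means flat fit with 30 to 70% activity, or poor fit; inactive means half-maximal concentration beyond tenfold above the top dose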
A number is an active result.

What do the screens show for `COCCN(C(=O)CCC(=O)Nc1cc(C)on1)C(C(=O)NC(C)(C)C)c1cccc(OC)c1OC` (centres undefined)?
KLK7 zymogen act: inactive; RanGTP-Impb inh: inconclusive; MEX-5 binding: inactive

Results for Cc1ccc(OCc2nnc(SCC(=O)CC(=O)Nc3ccccc3)o2)cc1 ?
Runt-CBFb FRET: inactive; KLK7 zymogen act: inactive; RanGTP-Impb inh: 26.6; Runt-SMMHC FRET: inactive; MEX-5 binding: inactive; YIC counter: inactive

How did N#C/C(=C\c1ccc(N2CCOCC2)o1)C(=O)NC1CCCCC1 do in these assays?
Runt-CBFb FRET: inactive; KLK7 zymogen act: inactive; RanGTP-Impb inh: 31; Runt-SMMHC FRET: inactive; MEX-5 binding: inconclusive; YIC counter: 3.9

What do the screens show for `COc1ccc(NC(=O)C2Cc3c(-c4ccc(NC(C)=O)cc4)ccnc3O2)cn1` (centres undefined)?
KLK7 zymogen act: inactive

Results for COC(=O)c1cc2c(=O)n3ccccc3nc2n(Cc2cccnc2)c1=N ?
RanGTP-Impb inh: inactive; MEX-5 binding: inactive

How did Cc1cccc(N2CCN(C(=O)C3COc4ccccc4O3)CC2)c1C (centres undefined) do in these assays?
Runt-CBFb FRET: inactive; KLK7 zymogen act: inactive; RanGTP-Impb inh: 26; Runt-SMMHC FRET: inactive; MEX-5 binding: inactive; YIC counter: inactive

How did Cc1cn(-c2cccnc2)c(C)c1CNC[C@H]1O[C@@H](n2cnc3c(N)ncnc32)[C@H](O)[C@@H]1O do in these assays?
KLK7 zymogen act: inactive

What do the screens show for `CCN(Cc1cccs1)C(=O)CN1C(=O)NC(c2ccccc2)(c2ccccc2)C1=O`?
KLK7 zymogen act: inactive

Results for CCc1cccc(NS(=O)(=O)c2ccc3c(c2)N(C)CCO3)c1 ?
KLK7 zymogen act: inactive; RanGTP-Impb inh: inactive; MEX-5 binding: inactive

Results for CCN1/C(=C2\SC(=S)N(Cc3ccccc3)C2=O)Sc2ccccc21 ?
Runt-CBFb FRET: inactive; KLK7 zymogen act: inactive; RanGTP-Impb inh: 23.6; Runt-SMMHC FRET: inactive; MEX-5 binding: -25.9; YIC counter: inactive

Results for COc1cc2c(cc1OC)CN(Cc1cccs1)CC2 ?
Runt-CBFb FRET: inactive; KLK7 zymogen act: inactive; RanGTP-Impb inh: 17.7; Runt-SMMHC FRET: inactive; MEX-5 binding: inactive; YIC counter: inactive

How did Cc1cccc(CN2CCN(C3CN(Cc4cn(Cc5ccc(Cl)cc5)nn4)S(=O)(=O)C3)CC2)c1 (centres undefined) do in these assays?
KLK7 zymogen act: inactive

What do the screens show for `Cc1ccc(S(=O)(=O)N2CCCN(c3nc4cc(C)ccc4cc3C#N)CC2)cc1`?
Runt-CBFb FRET: inactive; KLK7 zymogen act: inactive; RanGTP-Impb inh: 32; Runt-SMMHC FRET: inactive; MEX-5 binding: inactive; YIC counter: 28

What do the screens show for `O=C1NC[C@@H](CCCCN2C[C@H](Cc3ccccc3)N(CCc3ccccc3)C(=O)C2=O)N(CCc2ccccc2)C1=O`?
KLK7 zymogen act: inactive

Results for CCOC(=O)c1sc2nc(N3CCOCC3)c3c(c2c1N)CCC3 ?
Runt-CBFb FRET: inactive; KLK7 zymogen act: inactive; RanGTP-Impb inh: inactive; Runt-SMMHC FRET: inactive

What do the screens show for `COc1cc2c(cc1OC)CN(Cc1cc(=O)oc3c(C)c(C)ccc13)CC2`?
Runt-CBFb FRET: inactive; KLK7 zymogen act: inactive; RanGTP-Impb inh: 20.0; Runt-SMMHC FRET: inactive; MEX-5 binding: inactive; YIC counter: inactive

Results for C#CCN(C)S(=O)(=O)c1ccc(N2CCCC2)cc1Br ?
KLK7 zymogen act: inactive

How did O=C(CSc1nc2ccccc2nc1N1CCCCC1)NCc1ccc(Cl)cc1Cl do in these assays?
KLK7 zymogen act: inactive

How did Cc1ccccc1C(=O)N(Cc1ccccn1)CC1CCCO1 (centres undefined) do in these assays?
KLK7 zymogen act: inactive

How did O=c1[nH]c(-c2ccccn2)cc2ccccc12 do in these assays?
Runt-CBFb FRET: inactive; KLK7 zymogen act: inactive; RanGTP-Impb inh: inactive; Runt-SMMHC FRET: inactive; MEX-5 binding: inactive

What do the screens show for `COc1ccc(CNC(=O)c2ccc(CS(=O)c3ccccc3)o2)cc1` (centres undefined)?
KLK7 zymogen act: inactive; RanGTP-Impb inh: inactive; MEX-5 binding: inactive

How did O=C(c1ccccc1)c1cc2ccc(O)cc2oc1=O do in these assays?
KLK7 zymogen act: inactive; RanGTP-Impb inh: 27.4; Runt-SMMHC FRET: 174.0; MEX-5 binding: inactive; YIC counter: 18.2

Results for CCCCC1=CC2=CC(=O)C(C)(OC(=O)CCc3ccccc3)C(=O)C2=CO1 (centres undefined) ?
Runt-CBFb FRET: inactive; KLK7 zymogen act: inactive; RanGTP-Impb inh: inactive; Runt-SMMHC FRET: inactive; MEX-5 binding: inactive

Results for CC1=CC2(C(Cc3ccccc3)N(CC3CC3)C(=NC(=O)c3ccccc3)N2C(=O)OCc2ccccc2)n2c(=O)n(-c3ccccc3)c(=O)n2C1 (centres undefined) ?
KLK7 zymogen act: inactive

Results for N#C/C(=C/c1ccc(N2CCOCC2)o1)C(=O)Nc1ccccc1 ?
Runt-CBFb FRET: inactive; KLK7 zymogen act: inactive; RanGTP-Impb inh: 31; Runt-SMMHC FRET: inactive; MEX-5 binding: inconclusive; YIC counter: 15

What do the screens show for `COc1ccccc1Cc1c(C(C)(C)C)nc2ccc(C)cn12`?
KLK7 zymogen act: inactive

Results for Nc1nc(N2CCOCC2)nc(N(c2ccccc2)c2ccccc2)n1 ?
Runt-CBFb FRET: inactive; KLK7 zymogen act: inactive; RanGTP-Impb inh: 20.7; Runt-SMMHC FRET: inactive; MEX-5 binding: inactive; YIC counter: inactive

Results for CN(C(=O)c1ccc(NC(=O)Cc2ccc(NC(=O)C3CCCN(C(=O)c4ccccc4)C3)cc2)cc1)C1CCCC1 (centres undefined) ?
KLK7 zymogen act: inactive

Results for CCN(CC)S(=O)(=O)c1ccc(OC)c(NC(=O)/C=C/c2ccco2)c1 ?
Runt-CBFb FRET: inactive; KLK7 zymogen act: inactive; RanGTP-Impb inh: inactive; Runt-SMMHC FRET: inactive; MEX-5 binding: inactive

Results for Cn1cc([C@]2(O)C(=O)N(c3ccccc3)c3ccccc32)c2ccccc21 ?
KLK7 zymogen act: inactive
